Test results taken from PubChem BioAssay.
Activity calls are given as the source filed them.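 Rule for the calls, unless noted: active = mean duplicate potentiation above the buffer control mean plus 5 SD of buffer wells; inactive = the rest.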

What follows are molecules tested against Potassium voltage-gated channel subfamily KQT member 1 (Homo sapiens) (UniProt P51787) (assay: enhancement of KCNQ1 channel thallium flux – FluxOR thallium flux, CHO cells, duplicates, confirmation (AID 493007;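 active = potentiation averaged over duplicate wells exceeding buffer-only control mean by more than 3 SD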;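 for outcome: cells depolarized by a potassium plus thallium sulfate stimulus after compound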;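 for potentiation: 0% = buffer-only wells and 100% = R-L3 activator control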)). Details: KCNQ1 cell line, FluxOR thallium flux fluorescence, at 10 µM; hits give high values, % of reference activator effect, buffer zero.
In short: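 Assay system: CHO cells carrying KCNQ1 | Controls: Buffer and R-L3 controls | Schedule: FluxOR dye loading 90 min, compound exposure 20 min, room temperature | Read-out: Baseline-normalized fluorescence change, percent of buffer-to-R-L3 range | Replicates: Each compound tested in duplicate | Technique: Kinetic thallium influx fluorescence with FluxOR dye, 10 s baseline, 110 s post-stimulus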

Potassium voltage-gated channel subfamily KQT member 1 (Homo sapiens), sequence (P51787 whole entry, looked up): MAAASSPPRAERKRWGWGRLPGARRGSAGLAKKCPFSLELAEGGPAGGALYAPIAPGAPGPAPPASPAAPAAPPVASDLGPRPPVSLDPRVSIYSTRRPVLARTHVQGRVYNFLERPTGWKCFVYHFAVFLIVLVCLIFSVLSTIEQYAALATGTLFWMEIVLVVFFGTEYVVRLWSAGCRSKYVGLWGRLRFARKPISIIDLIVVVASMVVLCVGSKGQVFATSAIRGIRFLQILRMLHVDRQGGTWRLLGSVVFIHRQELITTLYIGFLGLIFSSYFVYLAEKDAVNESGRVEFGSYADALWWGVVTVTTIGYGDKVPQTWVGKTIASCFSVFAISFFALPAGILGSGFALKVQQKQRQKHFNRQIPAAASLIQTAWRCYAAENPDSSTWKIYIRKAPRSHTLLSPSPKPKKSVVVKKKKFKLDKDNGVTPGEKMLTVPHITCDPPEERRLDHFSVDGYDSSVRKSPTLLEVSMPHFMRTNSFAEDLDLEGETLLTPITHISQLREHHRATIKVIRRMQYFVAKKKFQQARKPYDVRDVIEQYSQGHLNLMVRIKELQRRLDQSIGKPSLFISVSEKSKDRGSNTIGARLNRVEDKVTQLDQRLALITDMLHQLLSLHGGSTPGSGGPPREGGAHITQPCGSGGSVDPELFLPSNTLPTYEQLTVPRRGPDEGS

| Compound | outcome | potentiation |
| --- | --- | --- |
| CCC1CCCCN1S(=O)(=O)c1ccc(NC(=O)c2cccnc2)cc1 (stereo not drawn) | inactive | – |
| S=C(Nc1ccc(Br)cc1)N1CCn2cccc2C1c1cccnc1 (stereo not drawn) | inactive | – |
| COc1cccc(C(=O)COc2ccc(NC(=O)c3ccccc3)cc2)c1 | inactive | – |
| O=C(O)c1ccc2c(c1)C(=O)N(c1ccc(Cl)cn1)C2=O | inactive | – |
| CN(C(=O)c1cc(COc2c(F)cccc2F)on1)C1CCOC1 (stereo not drawn) | inactive | – |
| COc1cccc(/C=N/NC(=O)C(C)n2nc(C)c([N+](=O)[O-])c2C)c1O (stereo not drawn) | inactive | – |
| Cc1cc(C)c(NC(=O)CN2C(=O)NC3(CCCc4ccccc43)C2=O)c(Cl)c1 (stereo not drawn) | inactive | – |
| CN(CCCNC(=O)CSc1cc(=O)n(C)c2ccc(Cl)cc12)Cc1ccccc1 | inactive | – |
| Cc1ccccc1NC(=S)NNC(=O)c1csc2c1CCC(C)C2 (stereo not drawn) | – | 30% (active) |
| CCC(O)(CC)C(=O)NN(C(=O)CCl)c1ccccc1 | inactive | – |
| S=c1sc2c(Cl)ncnc2n1-c1ccccc1 | – | 146% (active) |
| COc1cccc(C(=O)Nc2nc(-c3ccccc3)c(-c3ccccc3)o2)c1 | – | 31% (active) |
| Cc1ccc(Cc2c[nH]c(=S)s2)cc1 | – | 126% (active) |
| COc1ccc(-n2c(=S)[nH]c3c(oc4ccccc43)c2=O)cc1 | inactive | – |
| O=C(O)CSc1c2c(nc3cc(C(=O)Nc4cccc(C(F)(F)F)c4)ccc13)CCC2 | inactive | – |
| CCOC(=O)c1sc(NN=C(C(=O)OC)C(=O)OC)c(C(=O)OCC)c1C | – | 74.5% (active) |
| Cc1ccc(-c2csc3ncnc(SCc4ccc(C(=O)O)cc4)c23)cc1 | – | 36.5% (active) |
| CC(C)[N+]1(C)[C@@H]2CC[C@H]1CC(OC(=O)C(CO)c1ccccc1)C2 (stereo partly drawn) | inactive | – |
| C/C(=N\NC(=O)C(C)Sc1ccccc1)c1ccc([N+](=O)[O-])cc1 (stereo not drawn) | inactive | – |
| COCCOC(=O)N/C=C\c1nc2ccccc2c(=O)[nH]1 | inactive | – |

| Compound | outcome | potentiation |
| --- | --- | --- |
| COc1ccc2nc(N3C(=O)/C(=C/c4ccccc4)NC3=S)sc2c1 | – | 204% (active) |
| O=C(CSc1nc(=O)n2ccccc2n1)NCc1ccccc1 | inactive | – |
| O=C(NC(=S)Nc1ccc(N2CCOCC2)c(Cl)c1)c1sc2ccccc2c1Cl | – | 35.5% (active) |
| CC(=O)O[C@H]1CSC[C@H]1NC(=O)c1ccccc1 | inactive | – |
| COc1ccc(C(=O)NNC(=O)C(=O)Nc2ccc(C)cc2)cc1 | – | 123% (active) |
| COc1ccccc1-n1cnc2cc(NCc3ccco3)ccc21 | – | 34.5% (active) |
| CCc1ccc2[nH]c(O)c(N=Nc3nc(-c4ccccc4)cs3)c2c1 | – | 178% (active) |
| O=S(=O)(CC(CN1CCCC1)N1CCCC1)c1ccc2ccccc2c1 (stereo not drawn) | inactive | – |
| C=CCn1c(O)c(N=NC(=S)Nc2cccc(OC)c2)c2ccccc21 | – | 85.5% (active) |
| CSc1nccc(-c2nn(-c3ccc(C)cc3)ccc2=O)n1 | inactive | – |
| CCN1c2ccccc2-c2nc3ccccc3n2C1c1cccnc1 (stereo not drawn) | inactive | – |
| COC(=O)c1ccc(/C=C/c2ccc3cccc(OC)c3n2)cc1 | inactive | – |
| CCSc1nc2c(sc3ccccc32)c(=O)n1C(C)C | – | 206% (active) |
| COc1ccc(NC(=O)C(=O)NNC(=O)c2cccs2)cc1 | – | 24.5% (active) |
| CCCn1c(NC(=O)CN2C(=O)NC3(CCCC3)C2=O)nc2ccccc21 | inactive | – |
| COc1ccc(C2NC(c3ccc(OC)c(OC)c3OC)C(C)C(=O)C2C)c(OC)c1OC (stereo not drawn) | inactive | – |
| COC(=O)c1sc(-c2ccccc2)cc1NC(=O)C1CC1 | inactive | – |
| CN1C(=O)C2(Oc3ccccc3C3CC(c4ccccc4)=NN32)c2ccccc21 (stereo not drawn) | inactive | – |
| O=C1c2cccc3cccc(c23)C(=O)N1c1cccc(O)c1 | inactive | – |

The molecules below were run against Potassium voltage-gated channel subfamily KQT member 2 (Rattus norvegicus) (UniProt O88943) (assay: KCNQ2 thallium flux enhancement – KCNQ2-CHO-K1 cells, selectivity assay for KCNQ1 potentiator project (AID 493009;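 note: assay conditions were tuned for KCNQ1 rather than KCNQ2 modulators; signal is max minus min fluorescence divided by baseline after thallium stimulus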)). Details: FluxOR thallium flux fluorescence, at 10 µM; hits give high values, scaled: buffer 0, activator control 100.
Potassium voltage-gated channel subfamily KQT member 2 (Rattus norvegicus), sequence (O88943 whole entry, looked up): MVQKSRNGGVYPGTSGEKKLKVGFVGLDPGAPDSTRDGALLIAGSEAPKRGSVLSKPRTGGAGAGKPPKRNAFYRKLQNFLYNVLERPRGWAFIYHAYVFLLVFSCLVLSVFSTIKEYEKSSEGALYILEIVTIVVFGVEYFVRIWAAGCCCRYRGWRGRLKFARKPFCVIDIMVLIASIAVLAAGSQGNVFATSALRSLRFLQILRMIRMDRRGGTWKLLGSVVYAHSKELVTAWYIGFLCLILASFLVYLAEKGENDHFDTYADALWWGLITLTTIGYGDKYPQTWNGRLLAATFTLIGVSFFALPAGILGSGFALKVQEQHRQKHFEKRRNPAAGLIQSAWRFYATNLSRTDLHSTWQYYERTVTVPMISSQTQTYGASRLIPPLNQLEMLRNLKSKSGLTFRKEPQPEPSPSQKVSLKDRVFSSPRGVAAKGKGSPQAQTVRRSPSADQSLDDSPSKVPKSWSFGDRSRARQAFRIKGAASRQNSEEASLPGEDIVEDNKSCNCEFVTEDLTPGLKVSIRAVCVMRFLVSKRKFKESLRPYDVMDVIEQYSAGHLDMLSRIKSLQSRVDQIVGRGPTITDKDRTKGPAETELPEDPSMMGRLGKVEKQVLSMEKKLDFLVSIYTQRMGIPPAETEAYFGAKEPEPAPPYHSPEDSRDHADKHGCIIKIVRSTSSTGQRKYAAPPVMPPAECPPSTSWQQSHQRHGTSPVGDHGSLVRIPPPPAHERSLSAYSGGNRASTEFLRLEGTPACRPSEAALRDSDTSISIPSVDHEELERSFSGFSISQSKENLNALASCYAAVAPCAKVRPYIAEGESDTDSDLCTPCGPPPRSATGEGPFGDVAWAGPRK

| Compound | outcome | potentiation |
| --- | --- | --- |
| CCC1CCCCN1S(=O)(=O)c1ccc(NC(=O)c2cccnc2)cc1 (stereo not drawn) | inactive | – |
| S=C(Nc1ccc(Br)cc1)N1CCn2cccc2C1c1cccnc1 (stereo not drawn) | inactive | – |
| COc1cccc(C(=O)COc2ccc(NC(=O)c3ccccc3)cc2)c1 | inactive | – |
| O=C(O)c1ccc2c(c1)C(=O)N(c1ccc(Cl)cn1)C2=O | inactive | – |
| CN(C(=O)c1cc(COc2c(F)cccc2F)on1)C1CCOC1 (stereo not drawn) | inactive | – |
| COc1cccc(/C=N/NC(=O)C(C)n2nc(C)c([N+](=O)[O-])c2C)c1O (stereo not drawn) | inactive | – |
| Cc1cc(C)c(NC(=O)CN2C(=O)NC3(CCCc4ccccc43)C2=O)c(Cl)c1 (stereo not drawn) | inactive | – |
| CN(CCCNC(=O)CSc1cc(=O)n(C)c2ccc(Cl)cc12)Cc1ccccc1 | inactive | – |
| Cc1ccccc1NC(=S)NNC(=O)c1csc2c1CCC(C)C2 (stereo not drawn) | – | 200% (active) |
| CCC(O)(CC)C(=O)NN(C(=O)CCl)c1ccccc1 | inactive | – |
| S=c1sc2c(Cl)ncnc2n1-c1ccccc1 | – | 364% (active) |
| COc1cccc(C(=O)Nc2nc(-c3ccccc3)c(-c3ccccc3)o2)c1 | – | 164% (active) |
| Cc1ccc(Cc2c[nH]c(=S)s2)cc1 | – | 343% (active) |
| COc1ccc(-n2c(=S)[nH]c3c(oc4ccccc43)c2=O)cc1 | inactive | – |
| O=C(O)CSc1c2c(nc3cc(C(=O)Nc4cccc(C(F)(F)F)c4)ccc13)CCC2 | inactive | – |
| CCOC(=O)c1sc(NN=C(C(=O)OC)C(=O)OC)c(C(=O)OCC)c1C | – | 208% (active) |
| Cc1ccc(-c2csc3ncnc(SCc4ccc(C(=O)O)cc4)c23)cc1 | – | 175% (active) |
| CC(C)[N+]1(C)[C@@H]2CC[C@H]1CC(OC(=O)C(CO)c1ccccc1)C2 (stereo partly drawn) | inactive | – |
| C/C(=N\NC(=O)C(C)Sc1ccccc1)c1ccc([N+](=O)[O-])cc1 (stereo not drawn) | inactive | – |
| COCCOC(=O)N/C=C\c1nc2ccccc2c(=O)[nH]1 | inactive | – |

| Compound | outcome | potentiation |
| --- | --- | --- |
| COc1ccc2nc(N3C(=O)/C(=C/c4ccccc4)NC3=S)sc2c1 | – | 486% (active) |
| O=C(CSc1nc(=O)n2ccccc2n1)NCc1ccccc1 | inactive | – |
| O=C(NC(=S)Nc1ccc(N2CCOCC2)c(Cl)c1)c1sc2ccccc2c1Cl | inactive | – |
| CC(=O)O[C@H]1CSC[C@H]1NC(=O)c1ccccc1 | inactive | – |
| COc1ccc(C(=O)NNC(=O)C(=O)Nc2ccc(C)cc2)cc1 | – | 380% (active) |
| COc1ccccc1-n1cnc2cc(NCc3ccco3)ccc21 | inactive | – |
| CCc1ccc2[nH]c(O)c(N=Nc3nc(-c4ccccc4)cs3)c2c1 | – | 282% (active) |
| O=S(=O)(CC(CN1CCCC1)N1CCCC1)c1ccc2ccccc2c1 (stereo not drawn) | inactive | – |
| C=CCn1c(O)c(N=NC(=S)Nc2cccc(OC)c2)c2ccccc21 | – | 271% (active) |
| CSc1nccc(-c2nn(-c3ccc(C)cc3)ccc2=O)n1 | inactive | – |
| CCN1c2ccccc2-c2nc3ccccc3n2C1c1cccnc1 (stereo not drawn) | inactive | – |
| COC(=O)c1ccc(/C=C/c2ccc3cccc(OC)c3n2)cc1 | inactive | – |
| CCSc1nc2c(sc3ccccc32)c(=O)n1C(C)C | – | 479% (active) |
| COc1ccc(NC(=O)C(=O)NNC(=O)c2cccs2)cc1 | – | 187% (active) |
| CCCn1c(NC(=O)CN2C(=O)NC3(CCCC3)C2=O)nc2ccccc21 | inactive | – |
| COc1ccc(C2NC(c3ccc(OC)c(OC)c3OC)C(C)C(=O)C2C)c(OC)c1OC (stereo not drawn) | inactive | – |
| COC(=O)c1sc(-c2ccccc2)cc1NC(=O)C1CC1 | inactive | – |
| CN1C(=O)C2(Oc3ccccc3C3CC(c4ccccc4)=NN32)c2ccccc21 (stereo not drawn) | inactive | – |
| O=C1c2cccc3cccc(c23)C(=O)N1c1cccc(O)c1 | inactive | – |
